System: HEK-293T
Experiment: Multiplex assay against HEK293T
Type: toxicity, cell-based
Conditions: human
How it was run: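 Live cells carried four stains from seeding: Hoechst33342, BioTracker Green Microtubule Cytoskeleton Dye, MitoTracker Red and Annexin V Alexa Fluor 680. They were imaged on a CQ1 microscope at 37°C and 5% CO2 after compound addition. Using CellPathfinder machine-learning gating, cells were split into Hoechst high-intensity objects or normal cells, normal cells into healthy, pyknosed or fragmented nuclei, and pyknosed cells into mitotic or apoptotic; tubulin, mitochondrial-mass and membrane-permeability phenotypes are per cents of healthy-nucleus cells.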

[1] = 12 h, 1 µM, compound concentration 1 uM, replicate 1
[2] = 12 h, 1 µM, compound concentration 1 uM, replicate 2
[3] = 12 h, 10 µM, compound concentration 10 uM, replicate 1
[4] = 12 h, 10 µM, compound concentration 10 uM, replicate 2
[5] = 24 h, 1 µM, compound concentration 1 uM, replicate 1
[6] = 24 h, 1 µM, compound concentration 1 uM, replicate 2
[7] = 24 h, 10 µM, compound concentration 10 uM, replicate 1
[8] = 24 h, 10 µM, compound concentration 10 uM, replicate 2
[9] = 48 h, 1 µM, compound concentration 1 uM, replicate 1
[10] = 48 h, 1 µM, compound concentration 1 uM, replicate 2
[11] = 48 h, 10 µM, compound concentration 10 uM, replicate 1
[12] = 48 h, 10 µM, compound concentration 10 uM, replicate 2

CN(C)c1ccnc2sc3c(=O)n(N4CCCCCC4)cnc3c12
Population Apoptotic (%) [1]: 45% | Population Fragmented Nuclei (%) [1]: 9% | Population Healthy Nuclei (%) [1]: 76% | Population Hoechst High Intensity Objects (%) [1]: 4% | Population Membrane Permeable-Phenotype (%) [1]: 1% | Population Mitochondria Different-Phenotype (%) [1]: 50% | Population Mitotic Cells (%) [1]: 54% | Population Normal (%) [1]: 95% | Population Pyknosed Nuclei (%) [1]: 13% | Population Tubulin-Different-Phenotype (%) [1]: 43% | Total Cell Count [1]: 360 | Population Apoptotic (%) [2]: 51% | Population Fragmented Nuclei (%) [2]: 5% | Population Healthy Nuclei (%) [2]: 82% | Population Hoechst High Intensity Objects (%) [2]: 8% | Population Membrane Permeable-Phenotype (%) [2]: 0% | Population Mitochondria Different-Phenotype (%) [2]: 67% | Population Mitotic Cells (%) [2]: 48% | Population Normal (%) [2]: 91% | Population Pyknosed Nuclei (%) [2]: 12% | Population Tubulin-Different-Phenotype (%) [2]: 25% | Total Cell Count [2]: 335 | Population Apoptotic (%) [3]: 36% | Population Fragmented Nuclei (%) [3]: 4% | Population Healthy Nuclei (%) [3]: 81% | Population Hoechst High Intensity Objects (%) [3]: 10% | Population Membrane Permeable-Phenotype (%) [3]: 0% | Population Mitochondria Different-Phenotype (%) [3]: 78% | Population Mitotic Cells (%) [3]: 63% | Population Normal (%) [3]: 89% | Population Pyknosed Nuclei (%) [3]: 14% | Population Tubulin-Different-Phenotype (%) [3]: 79% | Total Cell Count [3]: 387 | Population Apoptotic (%) [4]: 59% | Population Fragmented Nuclei (%) [4]: 9% | Population Healthy Nuclei (%) [4]: 72% | Population Hoechst High Intensity Objects (%) [4]: 13% | Population Mitochondria Different-Phenotype (%) [4]: 76% | Population Mitotic Cells (%) [4]: 40% | Population Normal (%) [4]: 86% | Population Pyknosed Nuclei (%) [4]: 17% | Population Tubulin-Different-Phenotype (%) [4]: 59% | Total Cell Count [4]: 308 | Population Apoptotic (%) [5]: 30% | Population Fragmented Nuclei (%) [5]: 10% | Population Healthy Nuclei (%) [5]: 76% | Population Hoechst High Intensity Objects (%) [5]: 4% | Population Membrane Permeable-Phenotype (%) [5]: 1% | Population Mitochondria Different-Phenotype (%) [5]: 27% | Population Mitotic Cells (%) [5]: 70% | Population Normal (%) [5]: 95% | Population Pyknosed Nuclei (%) [5]: 12% | Population Tubulin-Different-Phenotype (%) [5]: 24% | Total Cell Count [5]: 510 | Population Apoptotic (%) [6]: 25% | Population Fragmented Nuclei (%) [6]: 7% | Population Healthy Nuclei (%) [6]: 84% | Population Hoechst High Intensity Objects (%) [6]: 5% | Population Membrane Permeable-Phenotype (%) [6]: 0% | Population Mitochondria Different-Phenotype (%) [6]: 51% | Population Mitotic Cells (%) [6]: 74% | Population Normal (%) [6]: 94% | Population Pyknosed Nuclei (%) [6]: 7% | Population Tubulin-Different-Phenotype (%) [6]: 22% | Total Cell Count [6]: 470 | Population Apoptotic (%) [7]: 42% | Population Fragmented Nuclei (%) [7]: 7% | Population Healthy Nuclei (%) [7]: 76% | Population Hoechst High Intensity Objects (%) [7]: 8% | Population Membrane Permeable-Phenotype (%) [7]: 0% | Population Mitochondria Different-Phenotype (%) [7]: 80% | Population Mitotic Cells (%) [7]: 57% | Population Normal (%) [7]: 91% | Population Pyknosed Nuclei (%) [7]: 16% | Population Tubulin-Different-Phenotype (%) [7]: 71% | Total Cell Count [7]: 428 | Population Apoptotic (%) [8]: 66% | Population Fragmented Nuclei (%) [8]: 10% | Population Healthy Nuclei (%) [8]: 74% | Population Hoechst High Intensity Objects (%) [8]: 13% | Population Mitochondria Different-Phenotype (%) [8]: 75% | Population Mitotic Cells (%) [8]: 33% | Population Normal (%) [8]: 86% | Population Pyknosed Nuclei (%) [8]: 15% | Population Tubulin-Different-Phenotype (%) [8]: 53% | Total Cell Count [8]: 359 | Population Apoptotic (%) [9]: 27% | Population Fragmented Nuclei (%) [9]: 13% | Population Healthy Nuclei (%) [9]: 78% | Population Hoechst High Intensity Objects (%) [9]: 2% | Population Membrane Permeable-Phenotype (%) [9]: 0% | Population Mitochondria Different-Phenotype (%) [9]: 23% | Population Mitotic Cells (%) [9]: 72% | Population Normal (%) [9]: 97% | Population Pyknosed Nuclei (%) [9]: 7% | Population Tubulin-Different-Phenotype (%) [9]: 14% | Total Cell Count [9]: 721 | Population Apoptotic (%) [10]: 20% | Population Fragmented Nuclei (%) [10]: 11% | Population Healthy Nuclei (%) [10]: 82% | Population Hoechst High Intensity Objects (%) [10]: 3% | Population Membrane Permeable-Phenotype (%) [10]: 2% | Population Mitochondria Different-Phenotype (%) [10]: 31% | Population Mitotic Cells (%) [10]: 80% | Population Normal (%) [10]: 96% | Population Pyknosed Nuclei (%) [10]: 6% | Population Tubulin-Different-Phenotype (%) [10]: 15% | Total Cell Count [10]: 663 | Population Apoptotic (%) [11]: 70% | Population Fragmented Nuclei (%) [11]: 15% | Population Healthy Nuclei (%) [11]: 72% | Population Hoechst High Intensity Objects (%) [11]: 8% | Population Membrane Permeable-Phenotype (%) [11]: 0% | Population Mitochondria Different-Phenotype (%) [11]: 66% | Population Mitotic Cells (%) [11]: 29% | Population Normal (%) [11]: 91% | Population Pyknosed Nuclei (%) [11]: 12% | Population Tubulin-Different-Phenotype (%) [11]: 54% | Total Cell Count [11]: 497 | Population Apoptotic (%) [12]: 57% | Population Fragmented Nuclei (%) [12]: 11% | Population Healthy Nuclei (%) [12]: 75% | Population Hoechst High Intensity Objects (%) [12]: 6% | Population Mitochondria Different-Phenotype (%) [12]: 63% | Population Mitotic Cells (%) [12]: 42% | Population Normal (%) [12]: 93% | Population Tubulin-Different-Phenotype (%) [12]: 45% | Total Cell Count [12]: 450

Reference: ChEMBL document CHEMBL5058577, “EUbOPEN Chemogenomics Library 2 (Multiplex)” (2022)
